Among the data in ChEMBL document CHEMBL3244429, “Antischistosomal effects of 5-(2,4,5-trichlorophenyl)hydantoin and related compounds” (J Med Chem, 1977) are Activity and inhibition in vivo values, retold here.

A word on the inhibition in vivo: it is the percentage by which the read-out fell short of the control.

Holding throughout (type): functional
Test [1] concerns Schistosoma mansoni. The experiment in a line: Antischistosomal activity against Schistosoma mansoni Puerto Rican infected mouse assessed as infected mouse at 329 mg/kg/day, through diet for 14 days. The essentials:
(§1)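 Mice carrying a Puerto Rican strain of S. mansoni received drug mixed into a powdered diet for 14 days, with dose expressed as mg/kg per day. The read-out was the reduction in live schistosomes in the infected mice.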

Test [2] deals with Schistosoma mansoni. The experiment in a line: Antischistosomal activity against Schistosoma mansoni Puerto Rican infected mouse assessed as reduction in live schistosomes at 329 mg/kg/day, through diet for 14 days. The settings on record: 336 h. In outline:
as §1

Test [3] has as its system Schistosoma mansoni. Kind of test: Antischistosomal activity against Schistosoma mansoni Puerto Rican infected mouse assessed as reduction in live schistosomes at 400 mg/kg/day, through gavage for 10 days. The settings on record: po, 240 h.
The subject of test [4] is Schistosoma mansoni. Kind of test: Antischistosomal activity against Schistosoma mansoni Puerto Rican infected mouse assessed as infected mouse at 400 mg/kg/day, through gavage for 10 days.
Test [5] concerns Schistosoma mansoni. Kind of test: Antischistosomal activity against Schistosoma mansoni Puerto Rican infected mouse assessed as reduction in live schistosomes at 314 mg/kg/day, through diet for 14 days. The settings on record: 336 h. In outline: as §1
For test [6], the system named is Schistosoma mansoni. The experiment in a line: Antischistosomal activity against Schistosoma mansoni Puerto Rican infected mouse assessed as infected mouse at 314 mg/kg/day, through diet for 14 days. The essentials:
as §1

Test [7] relates to Schistosoma mansoni. The experiment in a line: Antischistosomal activity against Schistosoma mansoni Puerto Rican infected mouse assessed as reduction in live schistosomes at 302 mg/kg/day, through diet for 14 days. The following applies: 336 h. In outline:
as §1

Test [8] has as its system Schistosoma mansoni. Kind of test: Antischistosomal activity against Schistosoma mansoni Puerto Rican infected mouse assessed as infected mouse at 302 mg/kg/day, through diet for 14 days. The essentials:
as §1

For test [9], the system named is Schistosoma mansoni. The experiment in a line: Antischistosomal activity against Schistosoma mansoni Puerto Rican infected mouse assessed as infected mouse at 347 mg/kg/day, through diet for 14 days. In outline: as §1
Test [10] concerns Schistosoma mansoni. Kind of test: Antischistosomal activity against Schistosoma mansoni Puerto Rican infected mouse assessed as reduction in live schistosomes at 347 mg/kg/day, through diet for 14 days. The settings on record: 336 h. In outline: as §1
In test [11] the test system is Schistosoma mansoni. The experiment in a line: Antischistosomal activity against Schistosoma mansoni Puerto Rican infected mouse assessed as reduction in live schistosomes at 336 mg/kg/day, through diet for 14 days. The following applies: 336 h. The essentials: as §1
Test [12] concerns Schistosoma mansoni. The experiment in a line: Antischistosomal activity against Schistosoma mansoni Puerto Rican infected mouse assessed as infected mouse at 336 mg/kg/day, through diet for 14 days. The essentials:
as §1

For test [13], the system named is Schistosoma mansoni. The experiment in a line: Antischistosomal activity against Schistosoma mansoni Puerto Rican infected mouse assessed as reduction in live schistosomes at 301 mg/kg/day, through diet for 14 days. The following applies: 336 h. In outline: as §1
Test [14] deals with Schistosoma mansoni. The experiment in a line: Antischistosomal activity against Schistosoma mansoni Puerto Rican infected mouse assessed as infected mouse at 301 mg/kg/day, through diet for 14 days. The essentials:
as §1

The subject of test [15] is Schistosoma mansoni. The experiment in a line: Antischistosomal activity against Schistosoma mansoni Puerto Rican infected mouse assessed as infected mouse at 146 mg/kg/day, through diet for 14 days. In outline:
as §1

Test [16] concerns Schistosoma mansoni. Kind of test: Antischistosomal activity against Schistosoma mansoni Puerto Rican infected mouse assessed as reduction in live schistosomes at 146 mg/kg/day, through diet for 14 days. The following applies: 336 h. In outline: as §1
For test [17], the system named is Schistosoma mansoni. Kind of test: Antischistosomal activity against Schistosoma mansoni Puerto Rican infected mouse assessed as reduction in live schistosomes at 349 mg/kg/day, through diet for 14 days. The following applies: 336 h. In outline:
as §1

The test system of test [18] is Schistosoma mansoni. The experiment in a line: Antischistosomal activity against Schistosoma mansoni Puerto Rican infected mouse assessed as infected mouse at 349 mg/kg/day, through diet for 14 days. In outline: as §1
In test [19] the test system is Schistosoma mansoni. Kind of test: Antischistosomal activity against Schistosoma mansoni Puerto Rican infected mouse assessed as infected mouse at 376 mg/kg/day, through diet for 14 days. In outline:
as §1

Test [20] concerns Schistosoma mansoni. Kind of test: Antischistosomal activity against Schistosoma mansoni Puerto Rican infected mouse assessed as reduction in live schistosomes at 376 mg/kg/day, through diet for 14 days. The settings on record: 336 h. The essentials: as §1
Test [21] relates to Schistosoma mansoni. The experiment in a line: Antischistosomal activity against Schistosoma mansoni Puerto Rican infected mouse assessed as infected mouse at 249 mg/kg/day, through diet for 14 days. The essentials:
as §1

Test [22] concerns Schistosoma mansoni. Kind of test: Antischistosomal activity against Schistosoma mansoni Puerto Rican infected mouse assessed as reduction in live schistosomes at 249 mg/kg/day, through diet for 14 days. The settings on record: 336 h. In outline:
as §1

As for `O=C1NC(=O)C(c2cc(Cl)c(Cl)cc2Cl)N1` (centres undefined), the figures for the Activity in test [1] and in [4] were 67% and 100%, respectively. Besides, the inhibition in vivo at 329 mg/kg/day in test [2] was found to be 80%. The inhibition in vivo at 400 mg/kg/day in [3] turned out to be 0%.
For the compound `CC1(c2ccc([N+](=O)[O-])cc2)NC(=O)NC1=O` (centres undefined), the inhibition in vivo at 314 mg/kg/day in test [5] was 0%. In test [6], the Activity was 100%.
For `O=C1NC(=O)C(c2ccc(Cl)cc2Cl)N1` (centres undefined), the inhibition in vivo at 302 mg/kg/day in [7] turned out to be 36%. The Activity in test [8] came out at 100%.
As for `O=C1NC(=O)C(c2c(Cl)cccc2Cl)N1` (centres undefined), in test [9], the Activity came to 100%. Besides, the inhibition in vivo at 347 mg/kg/day in test [10] was found to be 2%.
For `CN1C(=O)C(c2cc(Cl)c(Cl)cc2Cl)N(C)C1=O` (centres undefined), the inhibition in vivo at 336 mg/kg/day in test [11] is 88%. Moreover, the Activity in test [12] is given as 83%.
As to `CC1(c2ccc(Cl)cc2Cl)NC(=O)NC1=O` (centres undefined), the inhibition in vivo at 301 mg/kg/day in test [13] was determined as 8%. The Activity in test [14] is 100%.
Turning to `O=C1NC(=O)C(c2ccc(Cl)c(Cl)c2)N1` (centres undefined), the Activity in test [1] was 100%. For the same compound, the inhibition in vivo at 329 mg/kg/day in [2] was found to be 0%.
Take `O=C1NC(c2cc(Cl)c(Cl)cc2Cl)C(=O)N1CO` (centres undefined): the Activity in test [15] was determined as 100%. In addition, the inhibition in vivo at 146 mg/kg/day in test [16] turned out to be 0%.
As to `Cc1cc(Cl)c(Cl)cc1C1(C)NC(=O)NC1=O` (centres undefined), the inhibition in vivo at 349 mg/kg/day in test [17] was determined as 48%. For the same compound, the Activity in test [18] came to 100%.
Regarding `CC1(c2ccc(Cl)c(Cl)c2)NC(=O)NC1=O` (centres undefined), the Activity in test [19] was found to be 100%. Besides, in [20], the inhibition in vivo at 376 mg/kg/day was 38%.
As for `O=C1NCCN1c1ncc([N+](=O)[O-])s1` [NIRIDAZOLE], the Activity in test [21] is 17%. Further, in test [22], the inhibition in vivo at 249 mg/kg/day was found to be 99%.
